Calls of active or inactive are those of the source. The calls are words filed in the database; no cut-off is given here.
Legend:
HL-60 = experiment: Cytotoxicity against human HL60 cells after 48 hrs by MTT assay; format: functional, cell-based; details: HL-60, 48 h
Method in brief: (§1)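 Cells exposed to a range of compound concentrations for 48 h, washed once with PBS, then incubated with MTT for 2 h. Formazan dissolved in DMSO and absorbance read at 570 nm. IC50 taken as the concentration giving 50% inhibition of proliferation.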

HCT-116 = experiment: Cytotoxicity against human HCT116 cells after 48 hrs by MTT assay; format: functional, cell-based; details: HCT-116, 48 h; method in brief: as §1
[1] = Cytotoxicity against human Hep3B cells after 48 hrs by MTT assay; format: functional, cell-based, Hep 3B2; method in brief: as §1
NCI-H460 = experiment: Cytotoxicity against human H460 cells after 48 hrs by MTT assay; format: functional, cell-based; details: NCI-H460, 48 h; method in brief: as §1
Hep 3B2 [2] = experiment: Antitumor activity against human Hep3B cells xenografted in BALB/c nude mouse assessed as inhibition of tumor growth administered at 7.5 to 30 mg/kg, iv qd for 5 times per week for 4 weeks; format: functional, organism-based; details: TDE = time-dependent effect
Method in brief: (§2)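 Male Balb/c nude mice, 4-6 weeks, 18-20 g; 2 × 10^6 Hep3B cells in 0.1 mL injected subcutaneously into right flank. Dosing began when tumors exceeded 100 mm3 (day 0), given po or iv once daily, 5 days/week for 4 weeks, stopped day 28. Tumor volume (length × width² × 0.5) and body weight recorded every 7 days; T/C = (Tn − T0)/(Cn − C0) × 100%.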

Hep 3B2 [3] = experiment: Antitumor activity against human Hep3B cells xenografted in po dosed BALB/c nude mouse assessed as inhibition of tumor growth administered qd for 5 times per week for 4 weeks measured on day 28; format: functional, organism-based; method in brief: as §2
Hep 3B2 [4] = experiment: Antitumor activity against human Hep3B cells xenografted in iv dosed BALB/c nude mouse assessed as inhibition of tumor growth administered qd for 5 times per week for 4 weeks measured on day 28; format: functional, organism-based; method in brief: as §2
Mus musculus = experiment: Toxicity in human Hep3B cells xenografted BALB/c nude mouse assessed as change in body weight at 7.5 to 30 mg/kg, po qd for 5 times per week for 4 weeks measured on day 28; format: organism-based, Hep 3B2; design: dose 7.5-30 mg/kg, route oral; details: in vivo, 672 h
Method in brief: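 Male Balb/c nude mice, 4-6 weeks old and 18-20 g, were housed under SPF conditions. Each received 2 × 10^6 Hep3B cells in 0.1 mL s.c. into the right flank. Once tumors exceeded 100 mm3 (day 0), animals were grouped and dosed orally once daily, 5 days/week for 4 weeks. Body weight and tumor size were recorded every 7 days up to day 28.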

Hep 3B2 [5] = experiment: Antitumor activity against human Hep3B cells xenografted in BALB/c nude mouse assessed as inhibition of tumor growth administered at 7.5 mg/kg, po qd for 5 times per week for 4 weeks; format: functional, organism-based; design: dose 7.5 mg/kg; method in brief: as §2
Hep 3B2 [6] = experiment: Antitumor activity against human Hep3B cells xenografted in BALB/c nude mouse assessed as inhibition of tumor growth administered at 7.5 to 30 mg/kg, po qd for 5 times per week for 4 weeks; format: functional, organism-based; details: TDE = time-dependent effect; method in brief: as §2
Hep 3B2 [7] = experiment: Antitumor activity against human Hep3B cells xenografted in BALB/c nude mouse assessed as inhibition of tumor growth administered at 7.5 mg/kg, po qd for 5 times per week for 4 weeks
Hep 3B2 [8] = experiment: Antitumor activity against human Hep3B cells xenografted in BALB/c nude mouse assessed as inhibition of complete tumor growth administered at 30 mg/kg, po qd for 5 times per week for 4 weeks; format: functional, organism-based; design: dose 30 mg/kg; method in brief: as §2

| Structure (SMILES) | IC50 (HL-60) | IC50 (HCT-116) | IC50 [1] | IC50 (NCI-H460) | Activity (Hep 3B2 [2]) | Activity (Hep 3B2 [3]) | Activity (Hep 3B2 [4]) | Activity (Mus musculus) | Activity (Hep 3B2 [5]) | Activity (Hep 3B2 [6]) | Activity (Hep 3B2 [7]) | Activity (Hep 3B2 [8]) |
| --- | --- | --- | --- | --- | --- | --- | --- | --- | --- | --- | --- | --- |
| COc1cc2c(=O)cc(-c3ccc(F)cc3)[nH]c2cc1O | 38.2 µM | > 100 µM | > 100 µM | > 100 µM | – | – | – | – | – | – | – | – |
| O=c1cc(-c2ccccc2F)[nH]c2ccc3c(c12)OCO3 | 1 µM | 2.1 µM | 1.9 µM | 4.5 µM | – | – | – | – | – | – | – | – |
| O=c1cc(-c2ccc(F)cc2)[nH]c2ccc(O)c(O)c12 | 38.6 µM | > 100 µM | 100 µM | 100 µM | – | – | – | – | – | – | – | – |
| O=c1cc(-c2cccc(F)c2)[nH]c2ccc3c(c12)OCO3 | 0.7 µM | 2.5 µM | 2.4 µM | 3.2 µM | – | – | – | – | – | – | – | – |
| COc1cc2c(=O)cc(-c3cccc(F)c3)[nH]c2cc1O | 0.9 µM | 1.1 µM | 5.3 µM | 4.8 µM | – | – | – | – | – | – | – | – |
| COc1ccc2[nH]c(-c3ccccc3F)cc(=O)c2c1O | 0.07 µM | 0.05 µM | 0.05 µM | 0.11 µM | – | – | – | – | – | – | – | – |
| COc1cc2c(=O)cc(-c3ccccc3F)[nH]c2cc1O | 1.3 µM | 5.8 µM | 5.3 µM | 4.4 µM | – | – | – | – | – | – | – | – |
| O=c1cc(-c2ccc(F)cc2)[nH]c2ccc3c(c12)OCO3 | > 10 µM | > 10 µM | > 10 µM | > 10 µM | – | – | – | – | – | – | – | – |
| COc1ccc2[nH]c(-c3ccccc3F)cc(=O)c2c1OC | 3.7 µM | > 20 µM | > 20 µM | > 20 µM | – | – | – | – | – | – | – | – |
| O=c1cc(-c2ccccc2F)[nH]c2cc3c(cc12)OCO3 | 0.08 µM | 0.15 µM | 0.13 µM | 0.14 µM | – | – | – | – | – | – | – | – |
| O=c1cc(-c2ccccc2F)[nH]c2ccc(O)c(O)c12 | 0.5 µM | 0.6 µM | 3.9 µM | 4.1 µM | – | – | – | – | – | – | – | – |
| COc1ccc2[nH]c(-c3cccc(F)c3)cc(=O)c2c1OC | 1.3 µM | 1.2 µM | 2.6 µM | 3.5 µM | – | – | – | – | – | – | – | – |
| COc1ccc2[nH]c(-c3ccc(F)cc3)cc(=O)c2c1OC | 2 µM | > 20 µM | > 20 µM | > 20 µM | – | – | – | – | – | – | – | – |
| COc1ccc2[nH]c(-c3cccc(F)c3)cc(=O)c2c1OP(=O)([O-])[O-].[Na+].[Na+] | – | – | – | – | tde | Dose-dependent effect | Dose-dependent effect | Non-toxic | Active | tde | Active | Active |
| O=c1cc(-c2cccc(F)c2)[nH]c2ccc(O)c(O)c12 | 0.3 µM | 8.2 µM | 6.9 µM | 6.1 µM | – | – | – | – | – | – | – | – |
| COc1ccc2[nH]c(-c3ccc(F)cc3)cc(=O)c2c1O | 1.8 µM | 2.4 µM | 11 µM | 8.8 µM | – | – | – | – | – | – | – | – |
